The source made the active and inactive calls. The rule behind the calls is not given here.
Key:
NCI-H3255 [1] = test: Induction of apoptosis in human H3255 cells assessed as viable cells at 250 nM after 48 hrs by Annexin V-FITC/PI staining based flow cytometry (reference value: 87.9%); assay type: functional; details: NCI-H3255, 48 h, read-out: Activity
[2] = target: T1, Epidermal growth factor receptor (Homo sapiens, UniProt P00533); test: Inhibition of EGFR in human A431 cells assessed as decrease in EGF-induced ERK1/2 phosphorylation by Western blot method; assay type: cell-based
Method in brief: (§1)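 Cell lysates prepared in protein lysis buffer and cleared at 12,000 g for 10 min at 4 °C. 50 μg protein per lane was run on a gel, transferred to PVDF and immunoblotted, with GAPDH as the loading control.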

[3] = target: T1, Epidermal growth factor receptor; test: Inhibition of EGF-induced EGFR autophosphorylation at Y1068 residues in human HCC827 cells by Western blot method; assay type: cell-based; method in brief: as §1
NCI-H3255 [4] = test: Induction of apoptosis in human H3255 cells assessed as viable cells at 500 nM after 48 hrs by Annexin V-FITC/PI staining based flow cytometry (reference value: 87.9%); assay type: functional; details: NCI-H3255, 48 h, read-out: Activity
NCI-H3255 [5] = test: Induction of apoptosis in human H3255 cells assessed as early apoptotic cells at 500 nM after 48 hrs by Annexin V-FITC/PI staining based flow cytometry (reference value: 3.22%); assay type: functional
A-431 [6] = test: Induction of apoptosis in human A431 cells assessed as late apoptotic cells at 250 nM after 48 hrs by Annexin V-FITC/PI staining based flow cytometry (reference value: 2.11%); assay type: functional
A-431 [7] = test: Induction of apoptosis in human A431 cells assessed as viable cells at 500 nM after 48 hrs by Annexin V-FITC/PI staining based flow cytometry (reference value: 90.3%); assay type: functional; details: A-431, 48 h, read-out: Activity
A-431 [8] = test: Induction of apoptosis in human A431 cells assessed as late apoptotic cells at 500 nM after 48 hrs by Annexin V-FITC/PI staining based flow cytometry (reference value: 2.11%); assay type: functional
A-431 [9] = test: Induction of apoptosis in human A431 cells assessed as late apoptotic cells at 1000 nM after 48 hrs by Annexin V-FITC/PI staining based flow cytometry (reference value: 2.11%); assay type: functional
HCC827 [10] = test: Induction of apoptosis in human HCC827 cells assessed as early apoptotic cells at 250 nM after 48 hrs by Annexin V-FITC/PI staining based flow cytometry (reference value: 2.83%); assay type: functional
HCC827 [11] = test: Induction of apoptosis in human HCC827 cells assessed as late apoptotic cells at 1000 nM after 48 hrs by Annexin V-FITC/PI staining based flow cytometry (reference value: 1.15%); assay type: functional
NCI-H1975 [12] = test: Induction of apoptosis in human NCI-H1975 cells assessed as early apoptotic cells at 250 nM after 48 hrs by Annexin V-FITC/PI staining based flow cytometry (reference value: 2.07%); assay type: functional
NCI-H1975 [13] = test: Induction of apoptosis in human NCI-H1975 cells assessed as necrotic cells at 250 nM after 48 hrs by Annexin V-FITC/PI staining based flow cytometry (reference value: 2.31%); assay type: functional
NCI-H1975 [14] = test: Induction of apoptosis in human NCI-H1975 cells assessed as viable cells at 500 nM after 48 hrs by Annexin V-FITC/PI staining based flow cytometry (reference value: 93.7%); assay type: functional; details: NCI-H1975, 48 h, read-out: Activity
NCI-H1975 [15] = test: Induction of apoptosis in human NCI-H1975 cells assessed as necrotic cells at 500 nM after 48 hrs by Annexin V-FITC/PI staining based flow cytometry (reference value: 2.31%); assay type: functional
NCI-H1975 [16] = test: Induction of apoptosis in human NCI-H1975 cells assessed as early apoptotic cells at 1000 nM after 48 hrs by Annexin V-FITC/PI staining based flow cytometry (reference value: 2.07%); assay type: functional
NCI-H1975 [17] = test: Induction of apoptosis in human NCI-H1975 cells assessed as late apoptotic cells at 1000 nM after 48 hrs by Annexin V-FITC/PI staining based flow cytometry (reference value: 1.91%); assay type: functional
A-431 [18] = test: Induction of apoptosis in human A431 cells assessed as early apoptotic cells after 48 hrs by Annexin V-FITC/PI staining based flow cytometry; assay type: functional, cell-based
NCI-H1975 [19] = test: Cell cycle arrest in human NCI-H1975 cells assessed as accumulation at G2/M phase at 100 to 500 nM after 24 hrs by propidium iodide staining based flow cytometry; assay type: functional
Method in brief: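 NCI-H1975 cells (2×10^5) seeded in 6-well plates overnight, then treated 24 h at 50, 100, 250 or 500 nM; 1‰ DMSO medium as control. Cells harvested, washed in cold PBS, fixed in 70% cold ethanol at −20 °C overnight, stained with PI/RNase buffer and analysed by flow cytometry. n=3.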

[20] = AUC (0 to t) in Sprague-Dawley rat at 30 mg/kg, po by UPLC-MS/MS analysis; assay type: ADME, organism-based; details: in vivo
Method in brief: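 Four female and four male Sprague-Dawley rats, 200-220 g, fasted 12 h, then given a single oral dose of 30 mg/kg as a 0.5% CMC-Na suspension. Blood sampled at 0.083, 0.25, 0.5, 1, 2, 4, 8 and 24 h, plasma separated by centrifugation at 4000 r/min for 10 min, and analysed by UPLC–MS/MS. Parameters reported as mean ± SD, n=6.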

PC-9 = test: Antitumor activity against human PC9 cells xenografted in BALB/C nude mouse assessed as decrease in tumor weight at 15 to 30 mg/kg, ip qd administered for 19 days measured for 23 days; assay type: functional, organism-based
Method in brief: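 Six-week-old BALB/C-nu mice given 2×10^6 PC-9 cells subcutaneously in the right flank. At tumour size ~0.2-0.4 cm³, randomised, 5 mice/group. Dosed ip daily for 19 days at 15 or 30 mg/kg, vehicle DMSO:Span-80:ddH₂O = 2:1:50; vehicle-treated control group. Tumour volume = (W²×L)/2. Tumours weighed.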

Mus musculus [21] = test: Toxicity in BALB/C nude mouse xenografted with human PC9 cells at 15 to 30 mg/kg, ip qd administered for 19 days measured for 23 days; assay type: organism-based; details: in vivo, 552 h
Method in brief: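 Six-week-old BALB/C-nu mice were injected subcutaneously in the right flank with about 2×10^6 PC-9 cells. At a tumour size of ~0.2-0.4 cm³ they were randomised, 5 mice/group. Drug was given in DMSO:Span-80:ddH₂O 2:1:50, ip, daily at 15 or 30 mg/kg for 19 days; vehicle group included. Tumour volume = (W²×L)/2.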

Mus musculus [22] = test: In vivo inhibition of AKT phosphorylation in tumor of BALB/C nude mouse xenografted with human PC9 cells at 15 to 30 mg/kg, ip qd administered for 19 days by immunoblot method; assay type: functional, organism-based
Mus musculus [23] = test: In vivo inhibition of AKT phosphorylation in tumor of BALB/C nude mouse xenografted with human PC9 cells at 15 to 30 mg/kg, ip qd administered for 19 days by immunohistochemical analysis; assay type: functional, organism-based

T1 sequence (P00533 whole entry): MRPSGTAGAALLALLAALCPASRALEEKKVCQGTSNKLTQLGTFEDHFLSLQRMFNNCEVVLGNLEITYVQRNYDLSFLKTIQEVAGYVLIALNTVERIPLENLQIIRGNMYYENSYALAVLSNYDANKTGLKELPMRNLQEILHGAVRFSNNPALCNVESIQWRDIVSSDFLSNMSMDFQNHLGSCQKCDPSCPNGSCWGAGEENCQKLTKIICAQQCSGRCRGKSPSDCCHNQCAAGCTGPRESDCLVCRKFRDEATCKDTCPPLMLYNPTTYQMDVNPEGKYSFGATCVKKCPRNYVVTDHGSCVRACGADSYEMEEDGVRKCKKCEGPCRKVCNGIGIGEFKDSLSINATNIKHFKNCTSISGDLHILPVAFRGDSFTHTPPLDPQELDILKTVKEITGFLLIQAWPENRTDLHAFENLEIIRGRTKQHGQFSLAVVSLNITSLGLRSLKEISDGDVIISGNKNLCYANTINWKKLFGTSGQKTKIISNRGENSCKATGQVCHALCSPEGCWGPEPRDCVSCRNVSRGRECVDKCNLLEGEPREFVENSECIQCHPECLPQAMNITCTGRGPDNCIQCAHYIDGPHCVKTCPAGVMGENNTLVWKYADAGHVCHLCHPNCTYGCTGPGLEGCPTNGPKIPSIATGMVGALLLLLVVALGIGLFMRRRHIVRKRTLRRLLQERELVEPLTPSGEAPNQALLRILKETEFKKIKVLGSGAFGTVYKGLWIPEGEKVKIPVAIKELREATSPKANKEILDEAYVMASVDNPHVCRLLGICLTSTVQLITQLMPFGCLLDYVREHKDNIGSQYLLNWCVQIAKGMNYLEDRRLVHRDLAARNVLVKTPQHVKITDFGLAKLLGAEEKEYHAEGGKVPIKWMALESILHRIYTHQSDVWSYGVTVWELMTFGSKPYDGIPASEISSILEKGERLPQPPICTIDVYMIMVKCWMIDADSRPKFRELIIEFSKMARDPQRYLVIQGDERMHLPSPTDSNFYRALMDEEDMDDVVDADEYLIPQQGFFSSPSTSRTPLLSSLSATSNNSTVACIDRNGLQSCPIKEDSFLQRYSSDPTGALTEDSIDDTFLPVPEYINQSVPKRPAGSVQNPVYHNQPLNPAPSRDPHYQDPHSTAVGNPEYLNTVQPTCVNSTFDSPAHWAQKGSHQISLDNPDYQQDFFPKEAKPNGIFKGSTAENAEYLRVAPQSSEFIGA

COc1cccc(Nc2cc(Nc3cc(OC)ccc3OC)ncn2)c1
viability at 0.25 µM (NCI-H3255 [1]): 79.2%
inhibition [2]: Dose-dependent effect
inhibition [3]: Dose-dependent effect
viability at 0.5 µM (NCI-H3255 [4]): 78.2%
Activity (NCI-H3255 [5]): 11.5%
Activity (A-431 [6]): 6.5%
viability at 0.5 µM (A-431 [7]): 70.7%
Activity (A-431 [8]): 8.57%
Activity (A-431 [9]): 13%
Activity (HCC827 [10]): 15.5%
Activity (HCC827 [11]): 14.4%
Activity (NCI-H1975 [12]): 22.6%
Activity (NCI-H1975 [13]): 7.95%
viability at 0.5 µM (NCI-H1975 [14]): 52.5%
Activity (NCI-H1975 [15]): 6.93%
Activity (NCI-H1975 [16]): 27.8%
Activity (NCI-H1975 [17]): 18.2%
Activity (A-431 [18]): Dose-dependent effect
Activity (NCI-H1975 [19]): Active
AUC(0-t) [20]: 5700 ng·h/mL
Activity (PC-9): Active
Activity (Mus musculus [21]): Non-Toxic
inhibition (Mus musculus [22]): Active
inhibition (Mus musculus [23]): Active
